Experimental data reported in ChEMBL document CHEMBL3272036, “Reactions of 2-acyloxyisobutyryl halides with nucleosides. Synthesis and biological evaluation of some 3"-acyl and 3',5'-diacyl derivatives of 1-beta-D-arabinofuranosylcytosine” (J Med Chem, 1976).
Values after ≈ are worked out from the molar mass of the structure shown. Active and inactive are the calls of the source. The calls are words filed in the database; no cut-off is given here.

Experiments:
[1] = test system: L1210; assay: Antitumor activity against mouse L1210 cells allografted in BDF1 mouse assessed as increase in life span at 200 mg/kg, ip administered as single dose relative to vehicle-treated control; format: functional; conditions: route intraperitoneal
Summary of the method: (§1)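 Single intraperitoneal injection given 24 h after the leukemic cells were introduced, at 100, 200, 500 or 1000 mg/kg. Read-out is % increase in life span (ILS), with the count of 30-day survivors per group recorded (group sizes 7–8 mice).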

[2] = test system: L1210; assay: Antitumor activity against mouse L1210 cells allografted in BDF1 mouse assessed as increase in life span at 500 mg/kg, ip administered as single dose relative to vehicle-treated control; format: functional; conditions: route intraperitoneal; summary of the method: as §1
[3] = test system: L1210; assay: Antitumor activity against mouse L1210 cells allografted in BDF1 mouse assessed as increase in life span at 1000 mg/kg, ip administered as single dose relative to vehicle-treated control; format: functional; conditions: route intraperitoneal; summary of the method: as §1
[4] = test system: L1210; assay: Antitumor activity against mouse L1210 cells allografted in BDF1 mouse assessed as increase in life span at 100 mg/kg, ip administered as single dose relative to vehicle-treated control; format: functional; conditions: route intraperitoneal; summary of the method: as §1
[5] = test system: L1210; assay: Antitumor activity against mouse L1210 cells allografted in BDF1 mouse assessed as survival at 1000 mg/kg, ip administered as single dose measured on day 30 relative to vehicle-treated control; format: functional, organism-based; parameters: dose 1000 mg/kg
Summary of the method: (§2)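 Leukemic L1210 cells were introduced into mice. Each compound was then given as a single intraperitoneal injection 24 h later. Activity is expressed as % increase in life span (ILS), with the count of 30-day survivors per group. Doses tested were 100, 200, 500 and 1000 mg/kg.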

[6] = test system: Vaccinia virus; assay: Antiviral activity against Vaccinia virus IHD infected in African green monkey BGM cells assessed as plaque reduction measured on day 5 by disk diffusion assay; format: functional; conditions: Orthopoxvirus vaccinia, 120 h, read-out: ED50 (the source's name)
[7] = test system: L1210; assay: Antitumor activity against mouse L1210 cells allografted in BDF1 mouse assessed as survival at 200 mg/kg, ip administered as single dose measured on day 30 relative to vehicle-treated control; format: functional, organism-based; parameters: dose 200 mg/kg; summary of the method: as §2
[8] = test system: L1210; assay: Antitumor activity against mouse L1210 cells allografted in BDF1 mouse assessed as survival at 100 mg/kg, ip administered as single dose measured on day 30 relative to vehicle-treated control; format: functional, organism-based; parameters: dose 100 mg/kg; summary of the method: as §2
[9] = test system: Herpesviridae sp.; assay: Antiviral activity against Herpes Simplex virus HF infected in African green monkey BGM cells assessed as plaque reduction measured on day 5 by disk diffusion assay; format: functional; conditions: 120 h, read-out: ED50 (the source's name)
[10] = test system: HeLa; assay: Cytotoxicity against human HeLa cells after 48 hrs by Coulter counter analysis; format: functional; conditions: read-out: ED50 (the source's name)
[11] = test system: L1210; assay: Antitumor activity against mouse L1210 cells allografted in BDF1 mouse assessed as survival at 500 mg/kg, ip administered as single dose measured on day 30 relative to vehicle-treated control; format: functional, organism-based; parameters: dose 500 mg/kg; summary of the method: as §2
[12] = test system: L1210; assay: Antitumor activity against mouse L1210 cells allografted in ip dosed mouse administered as single dose relative to vehicle-treated control; format: functional; summary of the method: as §2
[13] = test system: L1210; assay: Chemotherapeutic index, ratio of ILSmax for antitumor activity against mouse L1210 cells allografted in BDF1 mouse to ILS30 for antitumor activity against mouse L1210 cells allografted in BDF1 mouse; format: functional
Summary of the method: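 Dose-response curves were determined in L1210-bearing mice, each receiving a single ip injection 24 h after leukemic cell introduction. Chemotherapeutic index = the dose producing maximum % ILS divided by the dose giving 30% ILS.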

SMILES | ILS at 200 mg/kg [1] [%] | ILS at 500 mg/kg [2] [%] | ILS at 1000 mg/kg [3] [%] | ILS at 100 mg/kg [4] [%] | Activity [5] | EC50 [6] [nM] | Activity [7] | Activity [8] | EC50 [9] [nM] | EC50 [10] [µg/mL] | Activity [11] | ILS30 [12] [mg/kg] | ILSmax [12] [mg/kg] | Ratio [13]
CCCCCCCCCCCCCCCCCCCC(=O)O[C@H]1[C@H](O)[C@H](n2ccc(N)nc2=O)O[C@@H]1CO | 164 | > 274 | > 295 | 91 | Active | > 30000 | inactive | inactive | > 30000 | 0.1 (≈ 0.186 µM) |  |  |  | 
Nc1ccn([C@@H]2O[C@H](CO)[C@@H](O)[C@@H]2O)c(=O)n1 [CYTARABINE] | 7 | 16 | 34 | 8 | inactive | 70 | inactive | inactive | 160 | 0.05 (≈ 0.206 µM) | inactive |  |  | 
CCCCCCCCCC(=O)O[C@H]1[C@H](O)[C@H](n2ccc(N)nc2=O)O[C@@H]1CO | > 224 | > 161 | -23 | > 241 | inactive | 100 |  |  | 340 | 0.09 (≈ 0.226 µM) |  | 5 | 150 | 30
CCCCCCCCCCCCCCCC(=O)OC[C@H]1O[C@@H](n2ccc(N)nc2=O)[C@@H](O)[C@@H]1O | > 224 | -40 |  | > 257 |  | 300 |  | Active | 1140 | 0.08 (≈ 0.166 µM) | inactive | 2 | 150 | 75
CCCCCCCC/C=C\CCCCCCCCCCCC(=O)O[C@H]1[C@H](O)[C@H](n2ccc(N)nc2=O)O[C@@H]1CO | > 280 | -34 |  | > 280 | inactive | 17500 | Active | Active | > 30000 | 0.16 (≈ 0.284 µM) | inactive |  |  | 
CC(=O)O[C@H]1[C@H](O)[C@H](n2ccc(N)nc2=O)O[C@@H]1CO | 19 | 20 |  | 14 |  | 580 | inactive | inactive | 1450 | 0.14 (≈ 0.491 µM) | inactive |  |  | 
CCCCCCCCCCCCCCCCCCCCCC(=O)OC[C@H]1O[C@@H](n2ccc(N)nc2=O)[C@@H](O)[C@@H]1O | > 295 | > 295 | 45 | > 228 | inactive | 450 | Active |  | 12000 | 0.04 (≈ 0.0707 µM) | Active | 1 | 500 | 500
CCCCCCCCCCCCCCCCCCCCCC(=O)O[C@H]1[C@H](O)[C@H](n2ccc(N)nc2=O)O[C@@H]1CO | > 215 |  | > 240 | > 200 | Active | > 30000 |  |  | > 30000 | 1.1 (≈ 1.94 µM) |  | 2 | 2000 | 1000
CCCCCCCCCCCCCC(=O)OC[C@H]1O[C@@H](n2ccc(N)nc2=O)[C@@H](O)[C@@H]1OC(=O)CCCCCCCCCCCCC | > 240 | > 105 | -12 | > 255 | inactive | 5700 | Active |  | 10000 | 1.4 (≈ 2.11 µM) |  |  |  | 
CCCC(=O)O[C@H]1[C@H](O)[C@H](n2ccc(N)nc2=O)O[C@@H]1CO | 13 | 22 |  |  |  | 1200 | inactive |  | 2800 | 0.11 (≈ 0.351 µM) | inactive |  |  | 
CCCCCCCCCCCCCCCC(=O)O[C@H]1[C@H](O)[C@H](n2ccc(N)nc2=O)O[C@@H]1CO | > 295 | -20 | -19 | > 295 | inactive | 140 | Active | Active | 670 | 0.24 (≈ 0.498 µM) | inactive | 1 | 200 | 200
CCCCCCCC(=O)O[C@H]1[C@H](O)[C@H](n2ccc(N)nc2=O)O[C@@H]1CO | 48 | 37 | 11 | 34 | inactive | 110 | inactive | inactive | 640 | 0.1 (≈ 0.271 µM) | inactive |  |  | 
CCCCCCCCCC(=O)OC[C@H]1O[C@@H](n2ccc(N)nc2=O)[C@@H](O)[C@@H]1OC(=O)CCCCCCCCC | > 214 | > 205 | -4 |  | inactive | 350 |  |  | 780 | 0.11 (≈ 0.199 µM) |  |  |  | 
CCCCCCCCCCCCCCCCCC(=O)O[C@H]1[C@H](O)[C@H](n2ccc(N)nc2=O)O[C@@H]1CO | > 228 |  | -23 | > 219 | inactive | 380 |  | Active | 700 | 0.13 (≈ 0.255 µM) |  |  |  | 
CCCCCCCC(=O)OC[C@H]1O[C@@H](n2ccc(N)nc2=O)[C@@H](O)[C@@H]1OC(=O)CCCCCCC.Cl | 20 |  | 46 | -28 | inactive | 220 | inactive | inactive | 2600 | 0.13 |  |  |  | 
CCCCCCCCCCCCCC(=O)O[C@H]1[C@H](O)[C@H](n2ccc(N)nc2=O)O[C@@H]1CO | > 284 | -21 | -23 | > 266 | inactive | 180 | Active |  | 640 | 0.08 (≈ 0.176 µM) | inactive |  |  | 
CCCCCCCC/C=C\CCCCCCCCCCCC(=O)OC[C@H]1O[C@@H](n2ccc(N)nc2=O)[C@@H](O)[C@@H]1OC(=O)CCCCCCCCCCC/C=C\CCCCCCCC | 86 |  |  | 58 |  | > 30000 | inactive | inactive | > 30000 | > 10 |  |  |  | 
CCCCCCCCCCC(=O)OC[C@H]1O[C@@H](n2ccc(N)nc2=O)[C@@H](O)[C@@H]1OC(=O)CCCCCCCCCC | > 300 | 117 |  | > 280 |  | 300 | inactive |  | 780 | 0.4 (≈ 0.69 µM) | Active |  |  | 
CCCCCCCCCCCCCCCCCCCC(=O)OC[C@H]1O[C@@H](n2ccc(N)nc2=O)[C@@H](O)[C@@H]1OC(=O)CCCCCCCCCCCCCCCCCCC | 39 |  | > 205 | 87 |  | > 30000 | inactive | inactive | > 30000 | > 10 |  |  |  | 
CCCCCCCCCCCCCCCCCCCCCC(=O)OC[C@H]1O[C@@H](n2ccc(N)nc2=O)[C@@H](O)[C@@H]1OC(=O)CCCCCCCCCCCCCCCCCCCCC | 27 |  | 113 | 10 | inactive | > 30000 | inactive | inactive | > 30000 | > 10 |  |  |  | 
CCCCCCCCCC(=O)OC[C@H]1O[C@@H](n2ccc(N)nc2=O)[C@@H](O)[C@@H]1O | > 114 | > 122 | -45 | 59 |  | 180 |  | inactive | 860 | 0.1 (≈ 0.252 µM) |  | 20 | 500 | 25
